Reference: ChEMBL document CHEMBL1250506, “Synthesis of novel sulfanilamide-derived 1,2,3-triazoles and their evaluation for antibacterial and antifungal activities” (2010)
≈ marks a conversion by molar mass, not a printed value.

Assays:
Type in all cases: functional
Staphylococcus aureus [1] = experiment: Antibacterial activity against Staphylococcus aureus ATCC 25923 by twofold serial dilution technique
Escherichia coli = experiment: Antibacterial activity against Escherichia coli JM 109 by twofold serial dilution technique
Shigella dysenteriae = experiment: Antibacterial activity against Shigella dysenteriae by twofold serial dilution technique
Summary of the method: (§1)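 MIC by two-fold broth dilution in 96-well plates following NCCLS. Compounds were dissolved in DMSO as stock, then diluted in Mueller-Hinton broth to 512 down to 0.5. Inoculum was bacterial suspension adjusted with sterile saline to 1 ×10⁵ CFU. Plates were incubated 37 °C for 24 h, with a DMSO-supplemented medium control at matching dilutions. Chloramphenicol was the reference.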

Staphylococcus aureus [2] = experiment: Antibacterial activity against methicillin-resistant Staphylococcus aureus N315 by twofold serial dilution technique; summary of the method: as §1
[3] = Antibacterial activity against Eberthella typhosa by twofold serial dilution technique
Bacillus subtilis = experiment: Antibacterial activity against Bacillus subtilis ATCC 6633 by twofold serial dilution technique
Pseudomonas aeruginosa = experiment: Antibacterial activity against Pseudomonas aeruginosa by twofold serial dilution technique
Candida albicans = experiment: Antifungal activity against Candida albicans ATCC 76615 by twofold serial dilution technique
Summary of the method: (§2)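 Two-fold serial dilution MIC in 96-well microtest plates. Test compounds from DMSO stocks, with fluconazole as reference. MIC read as the first well showing about 80% growth reduction versus the drug-free well.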

Candida = experiment: Antifungal activity against Candida mycoderma by twofold serial dilution technique; summary of the method: as §2

Work on `O=C(N[C@H](CO)[C@H](O)c1ccc([N+](=O)[O-])cc1)C(Cl)Cl` [CHLORAMPHENICOL] yielded an MIC (Staphylococcus aureus [1]) of 4 µg/mL (≈ 12.4 µM), an MIC (Escherichia coli) of 4 µg/mL (≈ 12.4 µM) and an MIC (Shigella dysenteriae) of 4 µg/mL (≈ 12.4 µM). It also gave an MIC (Staphylococcus aureus [2]) of 2 µg/mL (≈ 6.19 µM), an MIC [3] of 2 µg/mL (≈ 6.19 µM) and an MIC (Bacillus subtilis) of 2 µg/mL (≈ 6.19 µM). For the same molecule, the MIC (Pseudomonas aeruginosa) was 8 µg/mL (≈ 24.8 µM).
For `Nc1ccc(S(=O)(=O)NCc2cn(Cc3ccc(F)cc3)nn2)cc1`, the MIC (Staphylococcus aureus [1]) was 128 µg/mL (≈ 354 µM), the MIC (Escherichia coli) was 256 µg/mL (≈ 708 µM) and the MIC (Candida albicans) was > 512 µg/mL. The MIC (Shigella dysenteriae) was 128 µg/mL (≈ 354 µM), the MIC (Candida) was > 512 µg/mL and the MIC (Staphylococcus aureus [2]) was > 512 µg/mL. For the same molecule, the MIC [3] was 256 µg/mL (≈ 708 µM), the MIC (Bacillus subtilis) was > 512 µg/mL and the MIC (Pseudomonas aeruginosa) was 128 µg/mL (≈ 354 µM).
With `Nc1ccc(S(=O)(=O)NCc2cn(Cc3ccc(F)cc3F)nn2)cc1` the MIC (Staphylococcus aureus [1]) was 64 µg/mL (≈ 169 µM), the MIC (Escherichia coli) was 128 µg/mL (≈ 337 µM) and the MIC (Candida albicans) was 256 µg/mL (≈ 675 µM). For the same molecule, the MIC (Shigella dysenteriae) was 16 µg/mL (≈ 42.2 µM), the MIC (Candida) was 512 µg/mL (≈ 1350 µM) and the MIC (Staphylococcus aureus [2]) was 128 µg/mL (≈ 337 µM). It also gave an MIC [3] of 128 µg/mL (≈ 337 µM), an MIC (Bacillus subtilis) of 128 µg/mL (≈ 337 µM) and an MIC (Pseudomonas aeruginosa) of 16 µg/mL (≈ 42.2 µM).
With `CCCCCCCCn1cc(CNS(=O)(=O)c2ccc(N)cc2)nn1` the MIC (Staphylococcus aureus [1]) was > 512 µg/mL, the MIC (Escherichia coli) was 512 µg/mL (≈ 1400 µM) and the MIC (Candida albicans) was > 512 µg/mL. The MIC (Shigella dysenteriae) was 256 µg/mL (≈ 700 µM), the MIC (Candida) was 512 µg/mL (≈ 1400 µM) and the MIC (Staphylococcus aureus [2]) was 512 µg/mL (≈ 1400 µM). For the same molecule, the MIC [3] was 256 µg/mL (≈ 700 µM), the MIC (Bacillus subtilis) was 256 µg/mL (≈ 700 µM) and the MIC (Pseudomonas aeruginosa) was 128 µg/mL (≈ 350 µM).
For `Nc1ccc(S(=O)(=O)NCc2cn(Cc3ccccc3Cl)nn2)cc1`, the MIC (Staphylococcus aureus [1]) was > 512 µg/mL, the MIC (Escherichia coli) was > 512 µg/mL and the MIC (Candida albicans) was > 512 µg/mL. The MIC (Shigella dysenteriae) was 512 µg/mL (≈ 1360 µM), the MIC (Candida) was > 512 µg/mL and the MIC (Staphylococcus aureus [2]) was > 512 µg/mL. For the same molecule, the MIC [3] was > 512 µg/mL, the MIC (Bacillus subtilis) was > 512 µg/mL and the MIC (Pseudomonas aeruginosa) was 512 µg/mL (≈ 1360 µM).
In the case of `Nc1ccc(S(=O)(=O)NCc2cn(Cc3ccccc3)nn2)cc1`, the MIC (Staphylococcus aureus [1]) was 512 µg/mL (≈ 1490 µM), the MIC (Escherichia coli) was > 512 µg/mL and the MIC (Candida albicans) was > 512 µg/mL. For the same molecule, the MIC (Shigella dysenteriae) was 512 µg/mL (≈ 1490 µM), the MIC (Candida) was > 512 µg/mL and the MIC (Staphylococcus aureus [2]) was 256 µg/mL (≈ 745 µM). For the same molecule, the MIC [3] was 512 µg/mL (≈ 1490 µM), the MIC (Bacillus subtilis) was > 512 µg/mL and the MIC (Pseudomonas aeruginosa) was 512 µg/mL (≈ 1490 µM).
In the case of `Nc1ccc(S(=O)(=O)NCc2cn(Cc3ccc([N+](=O)[O-])cc3)nn2)cc1`, the MIC (Staphylococcus aureus [1]) was > 512 µg/mL, the MIC (Escherichia coli) was > 512 µg/mL and the MIC (Candida albicans) was > 512 µg/mL. The MIC (Shigella dysenteriae) was > 512 µg/mL, the MIC (Candida) was > 512 µg/mL and the MIC (Staphylococcus aureus [2]) was 256 µg/mL (≈ 659 µM). The MIC [3] was > 512 µg/mL, the MIC (Bacillus subtilis) was 256 µg/mL (≈ 659 µM) and the MIC (Pseudomonas aeruginosa) was > 512 µg/mL.
For `C#CCNS(=O)(=O)c1ccc(N)cc1`, the MIC (Staphylococcus aureus [1]) was > 512 µg/mL, the MIC (Escherichia coli) was > 512 µg/mL and the MIC (Candida albicans) was > 512 µg/mL. For the same molecule, the MIC (Shigella dysenteriae) was > 512 µg/mL, the MIC (Candida) was > 512 µg/mL and the MIC (Staphylococcus aureus [2]) was > 512 µg/mL. For the same molecule, the MIC [3] was > 512 µg/mL, the MIC (Bacillus subtilis) was > 512 µg/mL and the MIC (Pseudomonas aeruginosa) was > 512 µg/mL.
In the case of `CCCCCCn1cc(CNS(=O)(=O)c2ccc(N)cc2)nn1`, the MIC (Staphylococcus aureus [1]) was 512 µg/mL (≈ 1520 µM), the MIC (Escherichia coli) was > 512 µg/mL and the MIC (Candida albicans) was > 512 µg/mL. The MIC (Shigella dysenteriae) was 256 µg/mL (≈ 759 µM), the MIC (Candida) was > 512 µg/mL and the MIC (Staphylococcus aureus [2]) was 512 µg/mL (≈ 1520 µM). The MIC [3] was > 512 µg/mL, the MIC (Bacillus subtilis) was 256 µg/mL (≈ 759 µM) and the MIC (Pseudomonas aeruginosa) was 256 µg/mL (≈ 759 µM).
In the case of `Nc1ccc(S(=O)(=O)NCc2cn(Cc3ccc(Cl)cc3)nn2)cc1`, the MIC (Staphylococcus aureus [1]) was 512 µg/mL (≈ 1360 µM), the MIC (Escherichia coli) was > 512 µg/mL and the MIC (Candida albicans) was > 512 µg/mL. For the same molecule, the MIC (Shigella dysenteriae) was > 512 µg/mL, the MIC (Candida) was > 512 µg/mL and the MIC (Staphylococcus aureus [2]) was > 512 µg/mL. The MIC [3] was 512 µg/mL (≈ 1360 µM), the MIC (Bacillus subtilis) was > 512 µg/mL and the MIC (Pseudomonas aeruginosa) was > 512 µg/mL.
For `OC(Cn1cncn1)(Cn1cncn1)c1ccc(F)cc1F` [FLUCONAZOLE], the MIC (Candida albicans) was 0.5 µg/mL (≈ 1.63 µM) and the MIC (Candida) was 4 µg/mL (≈ 13.1 µM).
For `CCCCCCCCCCn1cc(CNS(=O)(=O)c2ccc(N)cc2)nn1`, the MIC (Staphylococcus aureus [1]) was 256 µg/mL (≈ 650 µM), the MIC (Escherichia coli) was 512 µg/mL (≈ 1300 µM) and the MIC (Candida albicans) was > 512 µg/mL. The MIC (Shigella dysenteriae) was 128 µg/mL (≈ 325 µM), the MIC (Candida) was > 512 µg/mL and the MIC (Staphylococcus aureus [2]) was 512 µg/mL (≈ 1300 µM). It also gave an MIC [3] of 128 µg/mL (≈ 325 µM), an MIC (Bacillus subtilis) of 64 µg/mL (≈ 163 µM) and an MIC (Pseudomonas aeruginosa) of 64 µg/mL (≈ 163 µM).
In the case of `Cc1cccc(Cn2cc(CNS(=O)(=O)c3ccc(N)cc3)nn2)c1`, the MIC (Staphylococcus aureus [1]) was > 512 µg/mL, the MIC (Escherichia coli) was > 512 µg/mL and the MIC (Candida albicans) was > 512 µg/mL. The MIC (Shigella dysenteriae) was > 512 µg/mL, the MIC (Candida) was > 512 µg/mL and the MIC (Staphylococcus aureus [2]) was > 512 µg/mL. For the same molecule, the MIC [3] was 512 µg/mL (≈ 1430 µM), the MIC (Bacillus subtilis) was 512 µg/mL (≈ 1430 µM) and the MIC (Pseudomonas aeruginosa) was > 512 µg/mL.
For `CCCCCn1cc(CNS(=O)(=O)c2ccc(N)cc2)nn1`, the MIC (Staphylococcus aureus [1]) was > 512 µg/mL, the MIC (Escherichia coli) was > 512 µg/mL and the MIC (Candida albicans) was > 512 µg/mL. For the same molecule, the MIC (Shigella dysenteriae) was 512 µg/mL (≈ 1580 µM), the MIC (Candida) was > 512 µg/mL and the MIC (Staphylococcus aureus [2]) was > 512 µg/mL. The MIC [3] was 512 µg/mL (≈ 1580 µM), the MIC (Bacillus subtilis) was > 512 µg/mL and the MIC (Pseudomonas aeruginosa) was 512 µg/mL (≈ 1580 µM).
For `Nc1ccc(S(=O)(=O)NCc2cn(Cc3cccc(Cl)c3)nn2)cc1`, the MIC (Staphylococcus aureus [1]) was 512 µg/mL (≈ 1360 µM), the MIC (Escherichia coli) was > 512 µg/mL and the MIC (Candida albicans) was > 512 µg/mL. The MIC (Shigella dysenteriae) was > 512 µg/mL, the MIC (Candida) was > 512 µg/mL and the MIC (Staphylococcus aureus [2]) was 256 µg/mL (≈ 678 µM). The MIC [3] was 256 µg/mL (≈ 678 µM), the MIC (Bacillus subtilis) was > 512 µg/mL and the MIC (Pseudomonas aeruginosa) was 512 µg/mL (≈ 1360 µM).
Molecule `Nc1ccc(S(=O)(=O)NCc2cn(Cc3ccc(Cl)cc3Cl)nn2)cc1` has an MIC (Staphylococcus aureus [1]) of 64 µg/mL (≈ 155 µM), an MIC (Escherichia coli) of 128 µg/mL (≈ 310 µM) and an MIC (Candida albicans) of 512 µg/mL (≈ 1240 µM). For the same molecule, the MIC (Shigella dysenteriae) was 32 µg/mL (≈ 77.6 µM), the MIC (Candida) was 512 µg/mL (≈ 1240 µM) and the MIC (Staphylococcus aureus [2]) was 128 µg/mL (≈ 310 µM). The MIC [3] was 128 µg/mL (≈ 310 µM), the MIC (Bacillus subtilis) was 128 µg/mL (≈ 310 µM) and the MIC (Pseudomonas aeruginosa) was 64 µg/mL (≈ 155 µM).
Molecule `CCCCCCCCCCCCn1cc(CNS(=O)(=O)c2ccc(N)cc2)nn1` has an MIC (Staphylococcus aureus [1]) of 128 µg/mL (≈ 304 µM), an MIC (Escherichia coli) of 64 µg/mL (≈ 152 µM) and an MIC (Candida albicans) of 512 µg/mL (≈ 1210 µM). The MIC (Shigella dysenteriae) was 32 µg/mL (≈ 75.9 µM), the MIC (Candida) was 256 µg/mL (≈ 607 µM) and the MIC (Staphylococcus aureus [2]) was 128 µg/mL (≈ 304 µM). It also gave an MIC [3] of 64 µg/mL (≈ 152 µM), an MIC (Bacillus subtilis) of 128 µg/mL (≈ 304 µM) and an MIC (Pseudomonas aeruginosa) of 32 µg/mL (≈ 75.9 µM).
With `CCCCCCCCCCCCCCCCn1cc(CNS(=O)(=O)c2ccc(N)cc2)nn1` the MIC (Staphylococcus aureus [1]) was 256 µg/mL (≈ 536 µM), the MIC (Escherichia coli) was 256 µg/mL (≈ 536 µM) and the MIC (Candida albicans) was > 512 µg/mL. The MIC (Shigella dysenteriae) was 128 µg/mL (≈ 268 µM), the MIC (Candida) was > 512 µg/mL and the MIC (Staphylococcus aureus [2]) was 512 µg/mL (≈ 1070 µM). The MIC [3] was 128 µg/mL (≈ 268 µM), the MIC (Bacillus subtilis) was 256 µg/mL (≈ 536 µM) and the MIC (Pseudomonas aeruginosa) was 64 µg/mL (≈ 134 µM).
